{
  "source": "paper PMC8576641",
  "about": "(The Journal of organic chemistry, 2021)",
  "key": {"[1]": {"assay": "CD thermal denaturation", "assay_type": "physicochemical", "conditions": "for ΔGF*: free energy at temperature T* of maximal stability, from thermostability curves; for β-Strap %-fold χF at 291K: local β-strap folding at 291 K (18 °C) from best-fitted melting curves of [θ(T)]228, phosphate buffer 15 mM, pH 6.5; for T·ΔΔSF°: entropic difference between pairs as printed: 2b/2a, 3d/3e; for χF / % fold (NMR and CD collectively): 291 K, NMR and CD data together; for % folded below 50 °C: plateau of thermal stability from 0 to ~50 °C, dynamic equilibrium of stable conformational states; for ΔCpF°: heat capacity of folding"}, "[2]": {"assay": "Kinetic solubility in phosphate buffer", "assay_type": "physicochemical", "conditions": "phosphate buffer (PB, 50 mM), pH 7.4"}, "[3]": {"assay": "Loop %-folding by 1H NMR from glycine Hα/α' splitting", "assay_type": "physicochemical", "conditions": "291 K; ΔδHα/α'G(L4) model with 0.33 ppm as fully-folded state (model of ref 27)", "outline": "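Peptide samples at 3–10 mM for 1H NMR, TOCSY (80 ms mixing), NOESY (200 ms mixing) and 1H–13C HSQC. Samples for 1H–15N HSQC and HMBC were at 10–20 mM, with some constructs at 10–70 mM. Chemical shift deviations are experimental δH minus calculated random-coil δH. Random-coil values were checked against random-coil reference peptides (Δ|CSD| ≤ 0.20 ppm).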"}, "[4]": {"conditions": "298 K; average of HN CSD values at T(L3), K(S+1) and G(L4) ΔδHα/α', K1R-HP7 as fully-folded state; cited from earlier work"}},
  "note": "Marks after values point to notes of the source that are not given here. No end group written: not given here.",
  "data": [
    {"substance": "RWVWRDYRGDMGFDWVWE [3f]", "values": [
      {"measurement": "ΔGF*", "setting": "[1]", "value": -3.18, "unit": "kcal/mol"},
      {"measurement": "β-Strap %-fold χF at 291K", "setting": "[1]", "value": "82 ± 1", "unit": "%"},
      {"measurement": "solubility", "setting": "[2]", "value": 8.2, "unit": "mM"}
    ]},
    {"substance": "Ac-WVWGPGTGKWVW-NH2 [2b]", "values": [
      {"measurement": "T·ΔΔSF°", "setting": "[1]", "value": 3.25, "unit": "kcal/mol"},
      {"measurement": "β-Strap %-fold χF at 291K", "setting": "[1]", "value": "56 ± 1", "unit": "%"},
      {"measurement": "Loop %-fold χF (value in parentheses)", "setting": "[3]", "value": 9, "unit": "%"},
      {"measurement": "solubility", "setting": "[2]", "value": 0.8, "unit": "mM"}
    ]},
    {"substance": "RWVWRDYRFDMGFDWVWE [3e]", "values": [
      {"measurement": "β-Strap %-fold χF at 291K", "setting": "[1]", "value": "55 ± 1", "unit": "%"},
      {"measurement": "solubility", "setting": "[2]", "value": 0.6, "unit": "mM"}
    ]},
    {"substance": "Ac-WVWNPATGKWVW-NH2 [2a]", "values": [
      {"measurement": "χF / % fold (NMR and CD collectively)", "setting": "[1]", "value": "> 90", "unit": "%"},
      {"measurement": "ΔGF°", "setting": "[1]; folding free energy at 298 K, two-state model from CD melts", "value": -2.36, "unit": "kcal/mol"},
      {"measurement": "ΔGF*", "setting": "[1]", "value": -2.50, "unit": "kcal/mol"},
      {"measurement": "β-Strap %-fold χF at 291K", "setting": "[1]", "value": "99 ± 1", "unit": "%"},
      {"measurement": "% folded below 50 °C", "setting": "[1]", "value": "> 80", "unit": "%"},
      {"measurement": "Loop %-fold χF (value in parentheses)", "setting": "[3]", "value": 154, "unit": "%"},
      {"measurement": "solubility", "setting": "[2]", "value": 1.2, "unit": "mM"}
    ]},
    {"substance": "Ac-WDDATKTWTG-NH2 [1b]", "values": [
      {"measurement": "β-Strap %-fold χF at 291K", "setting": "[1]", "value": "54 ± 7", "unit": "%"},
      {"measurement": "solubility", "setting": "[2]", "value": 35.3, "unit": "mM"}
    ]},
    {"substance": "Ac-W-NPATGK-W-NH2 [Tr-HP7]", "values": [
      {"measurement": "Loop %-fold χF", "setting": "[4]", "value": "49 ± 1", "unit": "%^d"}
    ]},
    {"substance": "Ac-WNPATGKWTG-NH2 [1a]", "values": [
      {"measurement": "β-Strap %-fold χF at 291K", "setting": "[1]", "value": "28 ± 1", "unit": "%"},
      {"measurement": "Loop %-fold χF (value in parentheses)", "setting": "[3]", "value": 70, "unit": "%"},
      {"measurement": "solubility", "setting": "[2]", "value": 2.9, "unit": "mM"}
    ]},
    {"substance": "Ac-NPATGK-NH2 [Loop]", "values": [
      {"measurement": "Loop %-fold χF", "setting": "[4]", "value": "6 ± 7", "unit": "%^d"}
    ]},
    {"substance": "KTW-NPATGK-WTE [HP7]", "values": [
      {"measurement": "Loop %-fold χF", "setting": "[4]", "value": "89 ± 1", "unit": "%^d"}
    ]},
    {"substance": "RWNPATGKWE [3c]", "values": [
      {"measurement": "ΔCpF°", "setting": "[1]; two-state model from CD melts", "value": "−106", "unit": "cal·mol^−1·deg^−1"},
      {"measurement": "β-Strap %-fold χF at 291K", "setting": "[1]", "value": "84 ± 11", "unit": "%"},
      {"measurement": "Loop %-fold χF (value in parentheses)", "setting": "[3]", "value": 139, "unit": "%"},
      {"measurement": "solubility", "setting": "[2]", "value": 39.5, "unit": "mM"}
    ]},
    {"substance": "RWVWGGGGKKGGGGWVWE [3d]", "values": [
      {"measurement": "T·ΔΔSF°", "setting": "[1]", "value": -3.53, "unit": "kcal/mol"},
      {"measurement": "β-Strap %-fold χF at 291K", "setting": "[1]", "value": "88 ± 1", "unit": "%"},
      {"measurement": "solubility", "setting": "[2]", "value": 5.8, "unit": "mM"}
    ]},
    {"substance": "Ac-WTFNPATGKFKWTG-NH2 [1c]", "values": [
      {"measurement": "β-Strap %-fold χF at 291K", "setting": "[1]", "value": "63 ± 4", "unit": "%"},
      {"measurement": "Loop %-fold χF (value in parentheses)", "setting": "[3]", "value": 151, "unit": "%"},
      {"measurement": "solubility", "setting": "[2]", "value": 22.3, "unit": "mM"}
    ]},
    {"substance": "RWVWNPATGKWVWE [3a]", "values": [
      {"measurement": "χF / % fold (NMR and CD collectively)", "setting": "[1]", "value": "89–93%"},
      {"measurement": "ΔCpF°", "setting": "[1]; two-state model from CD melts", "value": "−53", "unit": "cal·mol^−1·deg^−1"},
      {"measurement": "β-Strap %-fold χF at 291K", "setting": "[1]", "value": "89 ± 14", "unit": "%"},
      {"measurement": "% folded below 50 °C", "setting": "[1]", "value": "> 80", "unit": "%"},
      {"measurement": "Loop %-fold χF (value in parentheses)", "setting": "[3]", "value": 154, "unit": "%"},
      {"measurement": "solubility", "setting": "[2]", "value": 27.1, "unit": "mM"}
    ]},
    {"substance": "RWHWNPATGKWVWE [3b]", "values": [
      {"measurement": "ΔGF*", "setting": "[1]", "value": -1.84, "unit": "kcal/mol"},
      {"measurement": "ΔCpF°", "setting": "[1]; two-state model from CD melts", "value": "−158 ± 3", "unit": "cal·mol^−1·deg^−1"},
      {"measurement": "β-Strap %-fold χF at 291K", "setting": "[1]", "value": "95 ± 2", "unit": "%"},
      {"measurement": "% folded below 50 °C", "setting": "[1]", "value": "> 80", "unit": "%"},
      {"measurement": "Loop %-fold χF (value in parentheses)", "setting": "[3]", "value": 167, "unit": "%"},
      {"measurement": "solubility", "setting": "[2]", "value": 56.3, "unit": "mM"}
    ]}
  ]
}
